PubChem BioAssay
Values without a mark were called inactive. Results filed as inconclusive are left out. Active and inactive are the calls of the source.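 How the source made its calls, unless noted: active means cell viability at or below a set limit in both duplicate runs, the limit being the all-compound median minus 4 SD (cut at about 23% in these data, passing the limit was not always enough); inconclusive means no clear call, values can overlap the other calls; inactive means the rest.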

Legend:
[1] = S. cerevisiae growth inhibition in permissive medium (OD615), pilot counter-assay for S. cerevisiae lifespan shortening project, permissive growth control (AID 705;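 active means growth inhibition above 25% in both replicates, a cutoff set 3 SD above the mean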); details: OD615, 24 h, at 10 µM, active compounds read high
Summary of the method: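 System: S. cerevisiae with engineered DeaD lifespan system. Medium: SC raffinose/galactose permissive medium. Doses: single compound dose of 10 µM, 0.25% DMSO final. Schedule: 24 h exposure, 30 °C. Measured by: OD615 turbidity read. Read-out: growth inhibition.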

[2] = S. cerevisiae growth inhibition in restrictive medium, OD615, pilot screen, restrictive growth control, yeast lifespan reduction project (AID 706;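 active means growth inhibition above a set limit, 3 SD over mean compound inhibition, in both replicates, cut at about 43% in these data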;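 further: modified DeaD lifespan yeast strain shifted to restrictive glucose medium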); details: OD615, 48 h, at 10 µM, active compounds read high
Summary of the method: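 Assay system – genetically modified Saccharomyces cerevisiae, DeaD replicative lifespan assay strain · Medium – CSMM-D glucose medium · Doses – 10 µM compound, 0.25% DMSO · Times – 4 h pre-incubation, 48 h exposure at 30 °C · Signal – optical density at 615 nm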

[3] = doxorubicin toxicity protection in MRP-1 cells – H69AR cells, CellTiter-Glo, duplicate, MRP-1 activator project, pilot screen (AID 807;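 active means viability increase at or above a cutoff of the median across tested compounds plus 3 SD, cut at about 8.5% in these data, passing the limit was not always enough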;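 further: compound pretreatment 18-22 h then 72 h combined with doxorubicin; 0% = doxorubicin alone and 100% = vehicle without doxorubicin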); details: H69AR viability with doxorubicin, CellTiter-Glo luminescence; at 10 µM; active compounds read high
[4] = viability of HCT116 without oncogenic beta-catenin – human colon tumor cells, pilot screen (AID 823); details: HCT116 beta-catenin knockout viability, CellTiter-Glo, 60 h; at 10 µM; active compounds read low;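 further: 0% = wells killed by 20 µM Hyamine and 100% = untreated DMSO cell wells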
[5] = viability of PTEN-null HCT116 cells – cell-based, HCT116 clonal line, CellTiter-Glo, pilot screen (AID 824;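 active means viability at or below 27.92% in each of two runs, the all-compound median minus 4 SD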;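 further: 0% = 20 µM Hyamine control and 100% = vehicle cell control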); details: HCT116 PTEN-deleted viability, 60 h, at 10 µM, active compounds read low
[6] = RAM pathway blockade in budding yeast – dse1pr::URA3 reporter, 5-FOA selection, pilot screen (AID 869;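 active means inhibition over a set limit, the all-compound mean plus 3 SD, in both replicate runs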;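 further: 0% = DMSO wells with no growth and 100% = 10 µM 1-NA-PP1 with full growth; RAM network block rescues cells from 5-FOA so hits raise OD615 growth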); details: S. cerevisiae dse1pr::URA3 5-FOA growth, OD615, 2 d; at 10 µM; active compounds read high; strain carries analog-sensitive mutant Cbk1 kinase
[7] = RAM signaling pathway blockade in yeast – S. cerevisiae, Pdr1DBD-CYC8 efflux-inhibited sensitized strain, primary screen (AID 1298;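 active means RAM network inhibition above 8.4% in each of two replicates, 3 SD over the compound average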;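 further: 0% = DMSO untreated cells without growth and 100% = 10 µM 1-NA-PP1 full growth; higher means more yeast growth rescued from 5-FOA killing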); details: S. cerevisiae cbk1-as DSE1-URA3 strain, 5-FOA growth OD615, 2 d; at 50 µM; active compounds read high

Row | SMILES | growth inhibition [1] | growth inhibition [2] | viability increase [3] | viability [4] | viability [5] | inhibition [6] | RAM network inhibition [7]
1 | COC(=O)C1C2C=CC3(CN(c4ccc(Cl)c(F)c4)C(=O)C13)O2 (configuration not stated) | -5.96% | 0.405% | -1.28% | 94.6% | 91.8% | 1.67% | 2.93%
2 | COc1ccc(C2NC(=O)NC(O)(C(F)(F)F)C2C(=O)c2ccc(C)cc2)cc1 (configuration not stated) | 6.2% | -7.89% | -2.35% | 100% | 95.1% | 0.56% | -1.03%
3 | c1coc(C2Nc3ccccc3-c3nc4ccccc4n32)c1 (configuration not stated) | -27.2% | -4.04% | -4.32% | 66.6% | 68.1% | 2.14% | 8.31%
4 | O=C(OCC(=O)c1cccs1)c1ccc(NC(=O)c2ccco2)cc1 | -6.02% | -19.9% | -3.62% | 96.9% | 76.1% | 0.87% | 0.26%
5 | COCn1c(-c2cccc(Br)c2)nc2ccccc21 | -10.2% | 3.42% | -4.2% | 85.2% | 86.8% | 1.17% | 3.8%
6 | O=C(Cn1cc2c(n1)CCCC2)NCc1cccc(Cl)c1 | 4.46% | 5.37% | -0.45% | 107% | 99.3% | 1.62% | 3.09%
7 | c1nc2nc3c(c(N4CCOCC4)n2n1)CCCC3 | -6.33% | 11.4% | -1.47% | 103% | 99.7% | 0.645% | 0.44%
8 | O=C(c1cccc(C(=O)N2CCc3ccccc32)n1)N1CCc2ccccc21 | -9.26% | -3.99% | -5.2% | 83.3% | 84.4% | 0.515% | 6.13%
9 | COC(=O)c1cc(OC)c(OC)cc1-n1cnc2cc(OC)c(OC)cc2c1=O | -8.81% | -0.615% | -0.58% | 97.4% | 105% | 0.665% | 0.92%
10 | COCCn1c(SCC(=O)Nc2ccccc2)nc2c1c(=O)[nH]c(=O)n2C | 1.17% | -4.34% | 1.21% | 102% | 95.5% | 1.67% | 1.25%
11 | Nc1nc(Nc2cccc(F)c2)nc2ccccc12 | -11.6% | -30.8% | -5.76% | 70.3% | 67.6% | 1.88% | 4.92%
12 | Cc1cnn(-c2ccc3nnc(-c4ccc(Br)cc4)n3n2)c1 | -5.48% | -11.2% | -4.96% | 85.9% | 84.1% | 1.4% | 3.52%
13 | Brc1ccc(-c2nnc(-c3ccco3)o2)cc1 | -19.6% | -17.3% | 0.83% | 95.1% | 93.9% | 0.93% | 7.37%
14 | CC(C)NC(=O)c1cc2c(-c3ccc(Cl)cc3)nn(C)c2s1 | -10.4% | 3.42% | -6.18% | 74.5% | 76.8% | 3.84% | 4.3%
15 | CC(=O)CSc1nc2ccc(Nc3nc(N4CCOCC4)nc(N4CCOCC4)n3)cc2s1 | 15.1% | 38.6% | -5.89% | 66.6% | 73.5% | 0.87% | 7.76%
16 | Cc1oc(-c2ccccc2)nc1CS(=O)CC(=O)N1CCc2ccccc2C1 (configuration not stated) | 5.38% | 22.9% | -2.89% | 97.8% | 99.8% | 1.62% | 1.69%
17 | COc1ccccc1N(CC(=O)Nc1ccccc1C)S(C)(=O)=O | -5.63% | -10.8% | -3.72% | 94.7% | 95.7% | 1.12% | 1.62%
18 | COc1ccc(CCNC(=O)c2c(-c3ccccc3)noc2C)cc1OC | 3.07% | -2.27% | 0.19% | 102% | 101% | 2.2% | 0.43%

Row | SMILES | growth inhibition [1] | growth inhibition [2] | viability increase [3] | viability [4] | viability [5] | inhibition [6] | RAM network inhibition [7]
19 | CCN1CCN(CC(=O)NC2CCCCC2)C(=O)C1=O | -14.6% | -12.4% | -0.83% | 96.1% | 96.3% | 0.89% | 2.42%
20 | Cc1cc(C(=O)NCc2ccccc2)c(=O)[nH]c1C | -15.4% | -9.45% | 0.83% | 103% | 90.3% | 2.33% | 0.52%
21 | CC(=O)NC(CCS(C)(=O)=O)C(=O)Nc1ccc2c(c1)OCO2 (configuration not stated) | -0.69% | -1.89% | -0.58% | 109% | 95.5% | 0.175% | 2.15%
22 | O=C(c1cccs1)n1cc(C(=S)N2CCOCC2)c2ccccc21 | -4.95% | -0.915% | -0.89% | 94.2% | 88.1% | 1.71% | 4.07%
23 | COc1cc(S(=O)(=O)NCc2ccc3c(c2)OCO3)ccc1Cl | -10.5% | -15.1% | -2.38% | 97.3% | 95.5% | 1.69% | 0.82%
24 | O=C(COC(=O)c1cccs1)Nc1ccccc1 | -5.3% | 0.975% | -0.14% | 96.7% | 97.1% | 1.56% | 0.11%
25 | O=C(Nc1nc(-c2ccccn2)cs1)c1ccc(Cl)s1 | 94.1% (active) | 96.8% (active) | -8.93% | 10.6% (active) | 22.1% (active) | -1.18% | -2.58%
26 | COc1ccc(OC)c2c(C)cc(NCCN3CCOCC3)nc12 | -14.7% | -2.92% | -4.52% | 81.5% | 84.9% | 1.78% | 2.55%
27 | CCCc1cc(C(=O)Nc2cc(Br)ccc2O)no1 | -4.99% | -3.92% | -4.83% | 89% | 88.1% | 2.76% | 5.97%
28 | OCCN1CCN(Cc2cccc(Oc3ccc(Cl)cc3)c2)CC1 | -4.24% | -1.81% | -3.74% | 63.2% | 73.1% | 2.6% | -0.21%
29 | CSCC[C@@H](C(=O)Nc1ccc2c(c1)OCCO2)N1Cc2ccccc2C1=O | 3.3% | 1.73% | -2.91% | 99.3% | 92.3% | 0.83% | 4.13%
30 | Cc1oc(-c2ccccc2F)nc1CS(=O)CC(=O)NCc1ccc2c(c1)OCO2 (configuration not stated) | -13.9% | 2.87% | -1.41% | 94.2% | 89.3% | 2% | 7.13%
31 | CCCCN(CC)CCNC(=O)Cn1cnc2sc(C)c(S(=O)(=O)N3CCOCC3)c2c1=O | -7.83% | 0.72% | -0.05% | 99.5% | 98.4% | 2.3% | 0.78%
32 | COc1ccc(-c2c(C)oc3cc(O)cc(O)c3c2=O)cc1OC | -12.4% | -5.23% | -1.14% | 109% | 93.8% | 1.01% | 4.79%
33 | COCC(=O)Nc1cc(C)c2c(=O)oc3ccccc3c2n1 | 1.37% | 5.79% | -1.64% | 96% | 94% | -0.92% | 2.67%
34 | CCN1CCN(CC(=O)Nc2ccc3c(c2)OCO3)C(=O)C1=O | -18.6% | -4.2% | -0.45% | 101% | 100% | 0.7% | 6.72%
35 | COc1ccccc1NC(=O)CSc1nnnn1C | -4.16% | -6.61% | -1.03% | 105% | 96.4% | 1.37% | 3.12%
36 | Cc1cccc(NC(=O)c2ccc(S(=O)(=O)N3CCCCC3)cc2)n1 | -8.26% | -4% | 1.43% | 94.5% | 87% | -0.09% | 0.16%
